Results taken from ChEMBL document CHEMBL1641530, “Silanetriols as in vitro inhibitors for AChE” (Bioorg Med Chem Lett, 2011).
Activity calls are given as the source filed them. The calls are words filed in the database; no cut-off is given here.

Legend:
[1] = biological target: Acetylcholinesterase (Electrophorus electricus) (UniProt O42275); test: Inhibition of Electrophorus electricus AChE at 100 uM by Ellman's method relative to control
Summary of the method: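 Modified colorimetric Ellman assay: AChE hydrolyses acetylthiocholine to thiocholine. Final compound concentration 100 µM, read after 15 min. […] Mean ± SEM of at least eight independent experiments.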

[2] = test system: MRC5; test: Cytotoxicity against human MRC5 after 45 hrs by XTT proliferation assay; assay type: functional, cell-based
Summary of the method: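 Human fetal lung fibroblasts (MRC-5) treated with compound, then XTT added at 1, 15 and 41 h. Dehydrogenase cleavage of XTT to orange formazan ran for 4 h and was read photometrically at two wavelengths. Viability is given relative to solvent-only cells. For the 15 h figure, mean ± SEM of at least six independent experiments.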

[3] = biological target: Acetylcholinesterase (Electrophorus electricus, UniProt O42275); test: Inhibition of Electrophorus electricus AChE by Ellman's method
Chain of Acetylcholinesterase (O42275 whole entry): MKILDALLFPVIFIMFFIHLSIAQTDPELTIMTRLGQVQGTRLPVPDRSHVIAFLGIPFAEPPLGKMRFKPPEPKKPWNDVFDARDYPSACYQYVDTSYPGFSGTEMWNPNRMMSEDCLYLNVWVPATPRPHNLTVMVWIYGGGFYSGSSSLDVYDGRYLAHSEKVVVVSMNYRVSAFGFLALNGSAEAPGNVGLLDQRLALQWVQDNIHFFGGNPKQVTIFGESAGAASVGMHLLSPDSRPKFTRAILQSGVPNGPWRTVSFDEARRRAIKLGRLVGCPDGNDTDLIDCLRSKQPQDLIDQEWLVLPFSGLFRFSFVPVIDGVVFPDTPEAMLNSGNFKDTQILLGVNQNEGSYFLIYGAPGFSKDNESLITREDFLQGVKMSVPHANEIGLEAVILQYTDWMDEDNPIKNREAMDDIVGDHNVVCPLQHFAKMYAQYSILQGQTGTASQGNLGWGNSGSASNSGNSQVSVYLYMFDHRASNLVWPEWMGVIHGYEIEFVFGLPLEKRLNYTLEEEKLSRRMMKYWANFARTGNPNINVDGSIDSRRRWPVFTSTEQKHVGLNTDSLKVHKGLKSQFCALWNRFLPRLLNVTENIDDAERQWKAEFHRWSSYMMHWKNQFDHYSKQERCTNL
Summary of the method: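 Ellman-type colorimetric assay with acetylthiocholine as substrate. Four concentrations between 30 and 300 µM were tested, inhibition taken as % of solvent control, and IC50 derived from the concentration–inhibition plot. Mean ± standard deviation of at least eight independent experiments.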

[4] = biological target: Acetylcholinesterase (Electrophorus electricus) (UniProt O42275); test: Irreversible inhibition of Electrophorus electricus AChE by Ellman's method
Summary of the method: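 Reversibility was probed by following AChE inhibition over time in the modified Ellman assay (acetylthiocholine substrate). Activity is referred to solvent control. Mean ± SEM of at least eight independent experiments.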

Chain of Acetylcholinesterase (Electrophorus electricus) (O42275 24-633 limits assumed): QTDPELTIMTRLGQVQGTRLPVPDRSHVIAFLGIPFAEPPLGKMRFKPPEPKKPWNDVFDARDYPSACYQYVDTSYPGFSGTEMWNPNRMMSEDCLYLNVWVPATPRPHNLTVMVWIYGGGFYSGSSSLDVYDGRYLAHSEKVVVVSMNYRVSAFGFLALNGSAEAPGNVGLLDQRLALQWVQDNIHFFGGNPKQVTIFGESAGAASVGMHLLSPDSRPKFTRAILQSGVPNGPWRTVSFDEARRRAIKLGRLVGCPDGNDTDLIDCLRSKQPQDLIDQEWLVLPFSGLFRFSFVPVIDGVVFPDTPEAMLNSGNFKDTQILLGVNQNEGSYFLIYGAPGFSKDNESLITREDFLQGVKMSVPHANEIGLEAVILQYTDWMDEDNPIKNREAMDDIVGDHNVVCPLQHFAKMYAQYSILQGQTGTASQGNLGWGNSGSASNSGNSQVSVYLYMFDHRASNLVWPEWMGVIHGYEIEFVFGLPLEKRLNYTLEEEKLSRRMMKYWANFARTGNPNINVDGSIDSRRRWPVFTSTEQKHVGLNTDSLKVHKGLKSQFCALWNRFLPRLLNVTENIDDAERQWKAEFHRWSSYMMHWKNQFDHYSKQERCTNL

Compound	inhibition [1]	Activity [2]	IC50 [3]	inhibition [4]
O[Si](O)(O)C1CCCCC1 [CYCLOHEXYLSILANETRIOL]	45%	inactive	121 µM	inactive
Cc1cc(C)c(-c2cccc(-c3c(C)cc(C)cc3C)c2[Si](O)(O)O)c(C)c1	12%	inactive	–	inactive
CCC(C)(C)[Si](O)(O)O	10%	inactive	–	inactive
